Results from article PMC7092849 (Biochemical and Biophysical Research Communications, 2018).
“Also recorded” adds a separate entry of the source. Non-standard residues stand in square brackets, D forms with d. No end group written: not given here. Hyp = O=C(O)[C@@H]1C[C@@H](O)CN1

Tests used:
[1] = tested on: 3T3 cells; format: cell-based, mouse
[2] = biological target: the molecule itself; assay: crystal structure
[3] = tested on: 3T3 cells; assay: Cytotoxicity assay; format: cell-based, mouse; conditions: CCK-8, up to 1 mg/ml, Fig. 4D
Outline: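 Mouse fibroblast BALB 3T3 cells were exposed to a recombinant collagen III tandem-repeat protein or collagen-derived peptides at concentrations up to 1000 μg/ml. Viability was read with CCK-8 following the manufacturer's manual. CC50 was the intended read-out.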

**Q.** “C1P: native hCOL3A1 peptide, Gly483-Pro512 (GERGAPGFRGPAGPNGIPGEKGPAGERGAP)” was tested. Which “cell adhesion activity (relative cell adhesion rate)” value [1] did it give?
**A.** the most potent cell adhesion activity; also recorded: much stronger cell adhesion activity than that of Type I collagen

**Q.** How did the “cell adhesion activity (relative cell adhesion rate)” value [1] turn out when “bovine serum albumin [BSA, reference compound]” was run?
**A.** no significant adhesion activity

**Q.** For P[Hyp]GP[Hyp]GP[Hyp]GFRGPAGPNGIPGP[Hyp]GP[Hyp]GP[Hyp]G [host-guest peptide C3Pa, (Pro-Hyp-Gly)3-FRGPAGPNGIPG-(Pro-Hyp-Gly)3], which “stoichiometry N” value [2] is on record?
**A.** 3

B1: T16: recombinant 480aa protein, 16 tandem repeats of the triple-helix fragment of hCOL3A1, Gly483-Pro512 (C1P) (protein)
chain: GERGAPGFRGPAGPNGIPGEKGPAGERGAPGERGAPGFRGPAGPNGIPGEKGPAGERGAPGERGAPGFRGPAGPNGIPGEKGPAGERGAPGERGAPGFRGPAGPNGIPGEKGPAGERGAPGERGAPGFRGPAGPNGIPGEKGPAGERGAPGERGAPGFRGPAGPNGIPGEKGPAGERGAPGERGAPGFRGPAGPNGIPGEKGPAGERGAPGERGAPGFRGPAGPNGIPGEKGPAGERGAPGERGAPGFRGPAGPNGIPGEKGPAGERGAPGERGAPGFRGPAGPNGIPGEKGPAGERGAPGERGAPGFRGPAGPNGIPGEKGPAGERGAPGERGAPGFRGPAGPNGIPGEKGPAGERGAPGERGAPGFRGPAGPNGIPGEKGPAGERGAPGERGAPGFRGPAGPNGIPGEKGPAGERGAPGERGAPGFRGPAGPNGIPGEKGPAGERGAPGERGAPGFRGPAGPNGIPGEKGPAGERGAP
modifications: left off: thioredoxin, end not stated, state not stated
**Q.** B1 was tested. Which “cell adhesion activity (relative cell adhesion rate)” value [1] did it give?
**A.** very strong cell adhesion activity

**Q.** What about the cytotoxicity [3] of the same molecule?
**A.** No obvious cytotoxicity
